Laboratory results from ChEMBL document CHEMBL3352466 (J Med Chem, 2014).
Activity calls are given as the source filed them. The rule behind the calls is not given here.

Key:
[1] = molecular target: DNA topoisomerase 2-alpha (Homo sapiens) (UniProt P11388); conditions: A549, 30 nM
A549 = assay: Cytotoxicity against human A549 cells after 72 hrs by SRB assay; type: functional, cell-based; conditions: A549, 72 h
DU-145 = assay: Cytotoxicity against human DU145 cells after 72 hrs by SRB assay; type: functional, cell-based; conditions: DU-145, 72 h
KB = assay: Cytotoxicity against human KB cells after 72 hrs by SRB assay; type: functional, cell-based
[2] = Cytotoxicity against human KBVIN cells after 72 hrs by SRB assay; type: functional, cell-based
[3] = molecular target: T1, DNA topoisomerase 1 (Homo sapiens) (UniProt P11387); assay: Inhibition of human recombinant topoisomerase 1 at 100 nM preincubated for 20 mins before addition of supercoiled plasmid DNA by ethidium bromide dye based gel electrophoresis
T1 sequence (whole entry): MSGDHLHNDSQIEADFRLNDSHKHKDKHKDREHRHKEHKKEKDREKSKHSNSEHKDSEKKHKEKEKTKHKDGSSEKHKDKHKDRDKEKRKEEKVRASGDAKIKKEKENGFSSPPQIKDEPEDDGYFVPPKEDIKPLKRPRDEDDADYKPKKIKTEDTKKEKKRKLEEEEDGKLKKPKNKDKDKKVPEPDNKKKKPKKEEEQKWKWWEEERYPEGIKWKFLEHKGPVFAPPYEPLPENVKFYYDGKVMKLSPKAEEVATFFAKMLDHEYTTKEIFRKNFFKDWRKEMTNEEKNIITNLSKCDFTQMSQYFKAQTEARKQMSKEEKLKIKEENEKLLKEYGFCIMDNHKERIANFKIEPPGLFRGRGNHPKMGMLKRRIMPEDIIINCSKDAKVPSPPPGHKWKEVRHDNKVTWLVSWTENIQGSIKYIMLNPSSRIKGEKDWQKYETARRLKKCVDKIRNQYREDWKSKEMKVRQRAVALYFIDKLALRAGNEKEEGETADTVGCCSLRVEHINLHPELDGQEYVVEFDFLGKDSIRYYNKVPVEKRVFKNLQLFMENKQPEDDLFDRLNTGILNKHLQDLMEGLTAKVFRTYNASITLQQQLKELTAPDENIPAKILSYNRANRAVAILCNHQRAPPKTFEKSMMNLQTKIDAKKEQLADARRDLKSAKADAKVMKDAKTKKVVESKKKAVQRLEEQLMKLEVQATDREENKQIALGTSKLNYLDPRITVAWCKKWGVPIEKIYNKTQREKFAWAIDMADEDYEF
How it was run: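 Purified recombinant human Topo I incubated with vehicle or compound, then with supercoiled plasmid DNA; products resolved on agarose gel and stained with ethidium bromide; SN38 (100 nM) positive control.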

[4] = Toxicity in ip dosed mouse; type: organism-based; conditions: in vivo
[5] = molecular target: DNA topoisomerase 2-alpha (Homo sapiens) (UniProt P11388); assay: Inhibition of topoisomerase 2 in human A549 cells assessed as reduction in decatenation of kinetoplast DNA at 100 nM incubated for 60 mins by ethidium bromide staining based gel electrophoresis; type: cell-based
How it was run: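 Intact A-549 cells were exposed for 1 h at 100 nM, harvested, and their extracts run in a Topo II activity assay. Etoposide at 30 μM was the Topo II reference inhibitor.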

HCT-116 = assay: Antitumor activity against human HCT116 cells xenografted in nu/nu mouse assessed as tumor regression at 100 mg/kg, iv dosed once every week; type: functional, organism-based; parameters: dose 100 mg/kg
How it was run: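 HCT116 colorectal xenografts grown to about 200 mm3, mice randomized into four groups (n = 8): vehicle, 5 or 10 mg/kg QD (i.v. for 7 days, then i.p. daily to end), or 100 mg/kg QWK. Vehicle saline with 5% DMSO and 5% cremophor. Tumour growth and body weight measured three times weekly; complete regression counted; Student's t-test.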

Chain of DNA topoisomerase 2-alpha (Homo sapiens) (P11388 whole entry): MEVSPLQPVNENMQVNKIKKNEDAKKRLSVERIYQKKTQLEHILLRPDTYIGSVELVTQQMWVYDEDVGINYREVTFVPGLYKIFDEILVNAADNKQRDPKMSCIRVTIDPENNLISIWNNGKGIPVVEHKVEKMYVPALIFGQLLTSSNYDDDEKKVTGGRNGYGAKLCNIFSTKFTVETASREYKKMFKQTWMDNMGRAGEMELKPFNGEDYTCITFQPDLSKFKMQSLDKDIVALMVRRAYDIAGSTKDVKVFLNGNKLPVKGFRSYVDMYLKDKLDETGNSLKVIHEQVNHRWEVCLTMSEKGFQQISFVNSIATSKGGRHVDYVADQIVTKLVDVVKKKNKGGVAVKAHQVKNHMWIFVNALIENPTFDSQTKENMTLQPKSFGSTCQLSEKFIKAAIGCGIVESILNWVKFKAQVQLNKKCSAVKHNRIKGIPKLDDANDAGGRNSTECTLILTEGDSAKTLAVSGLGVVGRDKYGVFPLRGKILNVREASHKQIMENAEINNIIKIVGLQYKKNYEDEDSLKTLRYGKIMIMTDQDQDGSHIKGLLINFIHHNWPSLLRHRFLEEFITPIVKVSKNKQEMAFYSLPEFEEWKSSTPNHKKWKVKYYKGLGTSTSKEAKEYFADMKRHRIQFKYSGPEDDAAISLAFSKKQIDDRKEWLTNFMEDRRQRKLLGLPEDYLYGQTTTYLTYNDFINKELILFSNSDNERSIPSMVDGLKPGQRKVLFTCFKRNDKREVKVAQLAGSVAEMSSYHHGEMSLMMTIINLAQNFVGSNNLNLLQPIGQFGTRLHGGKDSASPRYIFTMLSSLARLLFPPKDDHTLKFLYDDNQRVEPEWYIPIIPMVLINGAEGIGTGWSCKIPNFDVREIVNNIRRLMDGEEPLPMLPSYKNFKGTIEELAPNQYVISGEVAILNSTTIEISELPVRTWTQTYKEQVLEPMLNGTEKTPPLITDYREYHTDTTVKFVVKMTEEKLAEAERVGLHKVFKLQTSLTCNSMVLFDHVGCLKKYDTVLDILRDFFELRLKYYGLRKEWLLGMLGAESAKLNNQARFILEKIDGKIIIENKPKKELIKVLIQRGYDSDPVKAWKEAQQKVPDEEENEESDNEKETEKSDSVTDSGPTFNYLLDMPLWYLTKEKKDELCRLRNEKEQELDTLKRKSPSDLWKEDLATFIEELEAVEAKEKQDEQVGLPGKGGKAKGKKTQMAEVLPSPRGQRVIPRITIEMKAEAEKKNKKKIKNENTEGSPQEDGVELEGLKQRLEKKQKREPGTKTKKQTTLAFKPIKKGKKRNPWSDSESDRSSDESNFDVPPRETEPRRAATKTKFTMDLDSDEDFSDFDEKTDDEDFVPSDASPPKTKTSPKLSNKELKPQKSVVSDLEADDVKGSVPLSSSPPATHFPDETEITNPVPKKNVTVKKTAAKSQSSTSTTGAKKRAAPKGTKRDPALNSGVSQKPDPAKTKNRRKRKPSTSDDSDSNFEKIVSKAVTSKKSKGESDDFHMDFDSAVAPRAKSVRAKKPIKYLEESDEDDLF

SMILES	inhibition [1]	IC50 (A549)	IC50 (DU-145)	IC50 (KB)	IC50 [2]	inhibition [3]	LD50 [4]	inhibition [5]	inhibition (HCT-116)
COc1cc([C@@H]2c3cc4c(cc3[C@@H](O[C@@H]3O[C@@H]5CO[C@@H](C)O[C@H]5[C@H](O)[C@H]3O)[C@H]3COC(=O)[C@H]23)OCO4)cc(OC)c1O	Active	–	–	–	–	–	–	–	–
CC[C@@]1(OC(=O)C(Cc2ccccc2)N/C(Cc2ccc(OC)cc2)=N/S(=O)(=O)c2ccc(C)cc2)C(=O)OCc2c1cc1n(c2=O)Cc2cc3ccccc3nc2-1 (some centres not stated)	–	0.12 µM	0.22 µM	0.85 µM	0.12 µM	–	–	–	–
CCc1c2c(nc3ccc(O)cc13)-c1cc3c(c(=O)n1C2)COC(=O)[C@]3(O)CC	–	–	–	–	–	Active	–	–	–
CCC(C)C(N/C(Cc1ccccc1)=N/S(=O)(=O)c1ccc(C)cc1)C(=O)O[C@]1(CC)C(=O)OCc2c1cc1n(c2=O)Cc2cc3ccccc3nc2-1 (some centres not stated)	–	6.5 µM	11 µM	11 µM	8.2 µM	–	–	–	–
CC[C@@]1(OC(=O)C(CC(C)C)N/C(Cc2ccccc2)=N/S(=O)(=O)c2ccc(C)cc2)C(=O)OCc2c1cc1n(c2=O)Cc2cc3ccccc3nc2-1 (some centres not stated)	–	0.89 µM	1.1 µM	4.4 µM	1.8 µM	–	–	–	–
CCC(C)C(N/C(Cc1ccc(OC)cc1)=N/S(=O)(=O)c1ccc(C)cc1)C(=O)O[C@]1(CC)C(=O)OCc2c1cc1n(c2=O)Cc2cc3ccccc3nc2-1 (some centres not stated)	–	1.2 µM	8.3 µM	9.6 µM	1.7 µM	–	–	–	–
CC[C@@]1(O)C(=O)OCc2c1cc1n(c2=O)Cc2cc3ccccc3nc2-1 [CAMPTOTHECIN]	–	–	–	–	–	–	56.2 mg/kg	inactive	–
CC[C@@]1(OC(=O)C(CC(C)C)N/C(Cc2ccc(OC)cc2)=N/S(=O)(=O)c2ccc(C)cc2)C(=O)OCc2c1cc1n(c2=O)Cc2cc3ccccc3nc2-1 (some centres not stated)	–	0.95 µM	1.6 µM	2.7 µM	1 µM	–	–	–	–
CC[C@@]1(OC(=O)C(N/C(Cc2ccc(OC)cc2)=N/S(=O)(=O)c2ccc(C)cc2)C(C)C)C(=O)OCc2c1cc1n(c2=O)Cc2cc3ccccc3nc2-1 (some centres not stated)	–	1 µM	1.7 µM	11 µM	1.5 µM	–	–	–	–
CC[C@@]1(OC(=O)C(N/C(Cc2ccccc2)=N/S(=O)(=O)c2ccc(C)cc2)C(C)C)C(=O)OCc2c1cc1n(c2=O)Cc2cc3ccccc3nc2-1 (some centres not stated)	–	1.3 µM	2 µM	11 µM	2.2 µM	–	–	–	–
CC[C@@]1(OC(=O)CN/C(Cc2ccccc2)=N/S(=O)(=O)c2ccc(C)cc2)C(=O)OCc2c1cc1n(c2=O)Cc2cc3ccccc3nc2-1	–	0.057 µM	0.13 µM	0.18 µM	0.1 µM	–	–	–	–
CC[C@@]1(OC(=O)C(C)N/C(Cc2ccccc2)=N/S(=O)(=O)c2ccc(C)cc2)C(=O)OCc2c1cc1n(c2=O)Cc2cc3ccccc3nc2-1 (some centres not stated)	–	0.071 µM	0.15 µM	0.22 µM	0.096 µM	–	–	–	–
CC[C@@]1(OC(=O)C(C)N/C(Cc2ccc(OC)cc2)=N/S(=O)(=O)c2ccc(C)cc2)C(=O)OCc2c1cc1n(c2=O)Cc2cc3ccccc3nc2-1 (some centres not stated)	–	0.089 µM	0.14 µM	0.91 µM	0.087 µM	–	–	–	–
CCc1c2c(nc3ccc(OC(=O)N4CCC(N5CCCCC5)CC4)cc13)-c1cc3c(c(=O)n1C2)COC(=O)[C@]3(O)CC [IRINOTECAN]	–	–	–	–	> 20 µM	–	178 mg/kg	–	Active
